Measured values taken from article PMC6896334 (Cell reports, 2019).
Residues, ends and D or L forms follow the SMILES beside them. *: point of attachment. Cbz = O=C(OCc1ccccc1)*

Tests used:
[1] = biological target: T1, NanoLuc luciferase ID1 fusion protein (Homo sapiens, UniProt P41134); assay: NanoBRET target engagement assay in permeabilized 293T cells; assay type: binding
T1 sequence (P41134 1-155): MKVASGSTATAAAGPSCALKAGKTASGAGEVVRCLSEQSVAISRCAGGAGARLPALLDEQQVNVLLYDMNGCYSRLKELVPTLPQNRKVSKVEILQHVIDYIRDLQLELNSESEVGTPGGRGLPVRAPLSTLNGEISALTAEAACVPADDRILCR
Procedure, shortened: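 293T cells transfected with an N-terminal NanoLuc–ID1 fusion construct and plated 24 h later. Cells received 2 µM fluorescent tracer plus 0–60 µM competitor, then were permeabilised with digitonin (50 µg/mL). NanoBRET Nano-Glo substrate was added and the BRET ratio read, following the kit protocol for intracellular target engagement.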

Id1 [2] = biological target: T2, Id1 (Mus musculus, UniProt P20067); assay: Circular dichroism; assay type: binding; details: AGX51 0–50 μM; AGXA 0–110 μM in DMSO
T2 sequence (P20067 1-148 isoform P20067-2): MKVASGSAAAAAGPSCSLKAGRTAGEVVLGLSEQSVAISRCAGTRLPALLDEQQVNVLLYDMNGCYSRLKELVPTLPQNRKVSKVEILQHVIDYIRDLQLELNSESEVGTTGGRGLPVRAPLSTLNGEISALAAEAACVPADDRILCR

ID1, ID2, ID3, and ID4 = assay: Western blot for ID proteins in HCT116 cells; assay type: cell-based, human; details: HCT116, 0–10 μM AGXA, 24 h
[3] = test system: choroidal neovascularization; assay: Laser-induced choroidal neovascularization; assay type: in vivo, mouse; details: intravitreal 1 μg dose, day 14
Procedure, shortened: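 Female C57BL/6 mice aged 4–6 weeks had laser rupture of Bruch's membrane at three sites per eye. Test compounds (1 or 5 µg) or DMSO were given intravitreally. At day 14, choroidal flat mounts were stained with FITC-Griffonia simplicifolia lectin, and CNV area was measured by fluorescence image analysis by an observer masked to group.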

Id1 [4] = biological target: T2, Id1; assay: Western blot for Id1 in 4T1 cells; assay type: cell-based; details: 4T1, 0–20 μM AGXA, 24 h
Procedure, shortened: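 4T1 cells were treated 24 h, collected by trypsinization, washed in PBS and lysed in sucrose/Tris pH 8.0/400 mM NaCl/MgCl2/0.5% NP40 buffer with protease inhibitors. Id1 immunoblots were quantified from 700 and 800 channel intensities, blank-subtracted and normalized to tubulin; IC50 reported from blots.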

HCT116 cells = assay: HCT116 cell viability; assay type: cell-based, human; details: cell-based assays (HCT116 and 4T1)
Procedure, shortened: (§1)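 MTT viability: cells seeded at 5000/well and left overnight, then exposed to the test compound for 24 h. MTT (5 mg/mL) was added for 4 h, medium removed and formazan dissolved in DMSO. Absorbance was read at 570 nm.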

Id1-E47 interaction = biological target: T3, Id1-E47 interaction (Mus musculus, UniProt P20067); assay: In vitro electrophoretic mobility shift assay; assay type: biochemical; details: data not shown
T3 sequence (P20067 1-148 isoform P20067-2): T2 sequence (P20067 1-148 isoform P20067-2)
Procedure, shortened: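 Bacterially purified full-length E47 was mixed with a 32P-labelled E-box probe from the muscle creatine kinase enhancer, plus BSA, DTT, poly dI-dC, salmon sperm DNA and HeLa nuclear extract, with or without purified full-length Id1. Test compounds in DMSO (or DMSO alone) were added at rising concentrations for 30 min. Complexes were resolved on 5% native PAGE and autoradiographed.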

Id proteins = assay: Degradation of Id proteins in cells; assay type: cell-based; details: data not shown
Cell viability assays = assay type: cell-based; details: data not shown
Procedure, shortened: as §1

Id1 (59–104) = biological target: T4, Id1 (59–104) (Mus musculus, UniProt P20067); assay: UV crosslinking of AGX51-XL2 to purified Id1 and mass spectrometry; assay type: binding; details: UV light 20 minutes
T4 sequence (P20067 59-104): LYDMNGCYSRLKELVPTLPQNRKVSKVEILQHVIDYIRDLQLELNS
Procedure, shortened: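 Purified Id1 (aa 59–104, 1 µg) was mixed in the dark with 19.7 ng of a benzophenone photoreactive test-compound analog in DMSO and UV-irradiated for 20 min, with a no-UV control. Samples were run in the dark on a 15% denaturing gel and silver stained. Bands were excised for mass spectrometry.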

E47 = biological target: T5, E47 (Homo sapiens, UniProt P15923); assay: UV crosslinking of AGX51-XL2 to E47 and mass spectrometry; assay type: binding; details: data not shown
T5 sequence (P15923 1-651 isoform P15923-2): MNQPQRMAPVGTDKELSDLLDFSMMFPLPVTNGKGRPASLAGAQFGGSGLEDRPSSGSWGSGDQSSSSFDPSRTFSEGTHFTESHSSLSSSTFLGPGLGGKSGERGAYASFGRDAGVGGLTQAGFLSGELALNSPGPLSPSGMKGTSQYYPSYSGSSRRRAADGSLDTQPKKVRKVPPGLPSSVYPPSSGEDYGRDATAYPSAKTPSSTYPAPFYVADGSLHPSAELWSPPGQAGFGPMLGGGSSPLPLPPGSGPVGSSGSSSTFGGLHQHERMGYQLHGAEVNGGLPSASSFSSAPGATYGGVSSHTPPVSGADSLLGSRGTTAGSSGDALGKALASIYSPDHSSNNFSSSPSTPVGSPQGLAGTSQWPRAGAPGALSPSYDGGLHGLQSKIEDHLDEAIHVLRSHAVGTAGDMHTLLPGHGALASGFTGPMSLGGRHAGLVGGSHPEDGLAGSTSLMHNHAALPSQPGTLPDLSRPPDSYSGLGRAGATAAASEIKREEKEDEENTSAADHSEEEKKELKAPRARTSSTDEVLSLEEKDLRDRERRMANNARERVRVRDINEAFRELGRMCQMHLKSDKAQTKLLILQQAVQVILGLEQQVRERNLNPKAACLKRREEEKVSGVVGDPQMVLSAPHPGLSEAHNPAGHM

FLAG-ID1 = biological target: T6, FLAG-ID1 (Homo sapiens, UniProt P41134); assay: Ubiquitylation assay in HCT116 and U87 glioma cells; assay type: cell-based; details: 60 μM AGX51 2 h, then 20 μM MG132 for 6 h
T6 sequence (P41134 1-155): T1 sequence (P41134 1-155)
Procedure, shortened: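 HCT116 cells co-transfected with FLAG-tagged ID1 and HA-ubiquitin. After 36 h they were exposed to 60 µM test compound for 2 h, then 20 µM MG132 for a further 6 h. Cells were washed in ice-cold PBS, lysed in TBS (50 mM Tris pH 8.0, 150 mM NaCl) containing 2% SDS, and boiled for 10 min.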

6-chloro-2-methyl-N-(4-propoxyphenyl)quinolin-4-amine hydrochloride [AGXA]
competition with the AGX51 tracer (BRET ratio) ([1]; 2 μM AGX51 tracer, 0–60 μM competitor, 50 μg/mL digitonin): more efficiently | effect on Id1 secondary structure (CD spectra) (Id1 [2]): greater activity than AGX51 | ID1 protein levels relative to AGX51 (ID1, ID2, ID3, and ID4): reduced Id protein levels at lower concentrations than AGX51 | area of CNV, AGXA compared with AGX51 [3]: worked better than AGX51 | Id1 protein levels relative to AGX51 (Id1 [4]): reduced Id protein levels at lower concentrations than AGX51 | reduction in IC50 values relative to AGX51 (HCT116 cells): ~4 fold

CC(C)c1ccc(NNC(=O)c2cc3ccccc3s2)cc1 [AGX8, N’-(4-isopropylphenyl)benzo[b]thiophene-2-carbohydrazide]
concentrations required to perturb Id1 in the EMSA assay, relative to AGX51 (Id1-E47 interaction): higher concentrations | concentrations required to degrade Id proteins in cells, relative to AGX51 (Id proteins): higher concentrations | IC50 in cell viability assays, relative to AGX51 (Cell viability assays): higher IC50

COc1ccccc1C(CCN(Cc1ccccc1)C(=O)CCOCCOCCNC(=O)CCC1=[N+]2C(=Cc3ccc(-c4ccc[nH]4)n3[B-]2(F)F)C=C1)c1ccc2c(c1)OCO2 (stereo not shown) [AGX51 tracer, 3-(17-(benzo[d][1,3]dioxol-5-yl)-14-benzyl-17-(2-methoxyphenyl)-3,13-dioxo-7,10-dioxa-4,14-diazaheptadecyl)-5,5-difluoro-7-(1H-pyrrol-2-yl)-5H-5λ4-dipyrrolo[1,2-c:2’,1’-f][1,3,2]diazaborinin-4-ium]
BRET ratio ([1]; tracer 0–4 μM, digitonin-permeabilized 293T cells): dose-dependent increase in the BRET ratio

O=C(NCCC(c1ccccc1)c1ccccc1)c1ccc(C(=O)c2ccccc2)cc1 [AGX51-XL2, 4-benzoyl-N-(3,3-diphenylpropyl)bezamide]
covalent binding to Id1 after UV exposure (Id1 (59–104)): covalently binding to Id1 at six residues (V73, P74, T75, P77, Q78, and R80) | covalent binding to E47 (E47): nor was there evidence of AGX51-XL2 binding to E47

CC(C)C[C@@H](C=O)NC(=O)[C@H](CC(C)C)NC(=O)[C@H](CC(C)C)NC(=O)OCc1ccccc1 [MG132] (Cbz-Leu-Leu-Leu-aldehyde)
ID1 ubiquitylation (FLAG-ID1): ID1 ubiquitylation was observed
